Measured values from ChEMBL document CHEMBL4725234, “Structure-activity relationship analyses of fusidic acid derivatives highlight crucial role of the C-21 carboxylic acid moiety to its anti-mycobacterial activity” (Bioorg Med Chem, 2020).
In brackets after ≈: the same amount, converted by molar mass.

Experiments:
[1] = tested on: Mycobacterium tuberculosis; assay: Antimycobacterial activity against Mycobacterium tuberculosis H37Rv; type: functional
Summary of the method: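 Drug-sensitive M. tuberculosis H37Rv grown in a glycerol-containing medium; MIC99 is the minimum concentration that inhibits growth of 99% of the bacterial population.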

[2] = tested on: CHO-K1; assay: Cytotoxicity against CHOK1 cells assessed as reduction in cell viability; type: cell-based; conditions: Cricetulus griseus

| Compound | MIC99 [1] [µM] | IC50 [2] [µM] |
| --- | --- | --- |
| CC(=O)O[C@H]1C[C@@]2(C)[C@@H](C[C@@H](O)[C@H]3[C@@]4(C)CC[C@@H](O)[C@@H](C)[C@@H]4CC[C@@]32C)/C1=C(\CCC=C(C)C)C(=O)NCCN1CCOCC1 | > 125 | – |
| CCS(=O)(=O)NNC(=O)/C(CCC=C(C)C)=C1\[C@@H](OC(C)=O)C[C@@]2(C)[C@H]1C[C@@H](O)[C@H]1[C@@]3(C)CC[C@@H](O)[C@@H](C)[C@@H]3CC[C@@]12C | 40 (≈ 24.9 µg/mL) | 77.3 |
| CCCCCCCCCC(=O)O[C@@H]1CC[C@@]2(C)[C@@H](CC[C@@]3(C)[C@H]2[C@H](O)C[C@H]2/C(=C(\CCC=C(C)C)C(=O)O)[C@@H](OC(C)=O)C[C@@]23C)[C@@H]1C | > 125 | – |
| CC(=O)O[C@H]1C[C@@]2(C)[C@@H](C[C@@H](O)[C@H]3[C@@]4(C)CC[C@@H](OC(=O)c5ccc(S(C)(=O)=O)cc5)[C@@H](C)[C@@H]4CC[C@@]32C)/C1=C(\CCC=C(C)C)C(=O)O | 31.3 (≈ 21.9 µg/mL) | – |
| CO[C@H]1/C=C/O[C@@]2(C)Oc3c(C)c(O)c4c(O)c(c(/C=N/N5CCN(C)CC5)c(O)c4c3C2=O)NC(=O)/C(C)=C\C=C\[C@H](C)[C@H](O)[C@@H](C)[C@@H](O)[C@@H](C)[C@H](OC(C)=O)[C@@H]1C [RIFAMPIN] | 0.005 (≈ 0.00411 µg/mL) | – |
| CCC(=O)O[C@@H]1CC[C@@]2(C)[C@@H](CC[C@@]3(C)[C@H]2[C@H](O)C[C@H]2/C(=C(\CCC=C(C)C)C(=O)NNS(C)(=O)=O)[C@@H](OC(C)=O)C[C@@]23C)[C@@H]1C | 7.81 (≈ 5.19 µg/mL) | – |
| CC(=O)O[C@H]1C[C@@]2(C)[C@@H](C[C@@H](O)[C@H]3[C@@]4(C)CC[C@@H](O)[C@@H](C)[C@@H]4CC[C@@]32C)/C1=C(\CCC=C(C)C)C(=O)NC#N | 40 (≈ 21.6 µg/mL) | > 185 |
| CC(=O)O[C@H]1C[C@@]2(C)[C@@H](C[C@@H](O)[C@H]3[C@@]4(C)CC[C@@H](OC(=O)c5ccc(C)cc5)[C@@H](C)[C@@H]4CC[C@@]32C)/C1=C(\CCC=C(C)C)C(=O)O | 31.3 (≈ 19.9 µg/mL) | – |
| CC(=O)O[C@H]1C[C@@]2(C)[C@@H](C[C@@H](O)[C@H]3[C@@]4(C)CC[C@@H](O)[C@@H](C)[C@@H]4CC[C@@]32C)/C1=C(\CCC=C(C)C)C(=O)N/N=C/c1ccncc1 | 20 (≈ 12.4 µg/mL) | – |
| CCCc1noc(/C(CCC=C(C)C)=C2\[C@@H](OC(C)=O)C[C@@]3(C)[C@H]2C[C@@H](O)[C@H]2[C@@]4(C)CC[C@@H](O)[C@@H](C)[C@@H]4CC[C@@]23C)n1 | 80 (≈ 46.6 µg/mL) | 68.2 |
| CC(=O)O[C@H]1C[C@@]2(C)[C@@H](C[C@@H](O)[C@H]3[C@@]4(C)CC[C@@H](O)[C@@H](C)[C@@H]4CC[C@@]32C)/C1=C(\CCC=C(C)C)c1nc(-c2ccc(F)cc2)no1 | > 125 | 77.4 |
| CC(=O)O[C@H]1C[C@@]2(C)[C@@H](C[C@@H](O)[C@H]3[C@@]4(C)CC[C@@H](OC(=O)c5ccc(F)cc5)[C@@H](C)[C@@H]4CC[C@@]32C)/C1=C(\CCC=C(C)C)C(=O)O | > 125 | – |
| CO/N=C1\CC[C@@]2(C)[C@@H](CC[C@@]3(C)[C@H]2[C@H](O)C[C@H]2/C(=C(\CCC=C(C)C)C(=O)O)[C@@H](OC(C)=O)C[C@@]23C)[C@@H]1C | 20 (≈ 10.9 µg/mL) | – |
| CC(=O)O[C@H]1C[C@@]2(C)[C@@H](C[C@@H](O)[C@H]3[C@@]4(C)CC[C@@H](O)[C@@H](C)[C@@H]4CC[C@@]32C)/C1=C(\CCC=C(C)C)C(=O)N1CC(O)C1 | 40 (≈ 22.9 µg/mL) | – |
| CC(=O)O[C@H]1C[C@@]2(C)[C@@H](C[C@@H](O)[C@H]3[C@@]4(C)CC[C@@H](OC(=O)c5ccc(C(F)(F)F)cc5)[C@@H](C)[C@@H]4CC[C@@]32C)/C1=C(\CCC=C(C)C)C(=O)O | > 125 | – |
| CC(=O)O[C@H]1C[C@@]2(C)[C@@H](C[C@@H](O)[C@H]3[C@@]4(C)CC[C@@H](O)[C@@H](C)[C@@H]4CC[C@@]32C)/C1=C(\CCC=C(C)C)C(=O)NS(C)(=O)=O | 80 (≈ 47.5 µg/mL) | > 169 |
| CC(=O)O[C@H]1C[C@@]2(C)[C@@H](C[C@@H](O)[C@H]3[C@@]4(C)CC[C@@H](O)[C@@H](C)[C@@H]4CC[C@@]32C)/C1=C(\CCC=C(C)C)C(=O)NNC(=O)c1cccs1 | 40 (≈ 25.6 µg/mL) | 78.8 |
| CC(=O)O[C@H]1C[C@@]2(C)[C@@H](CC(=O)[C@H]3[C@@]4(C)CCC(=O)[C@@H](C)[C@@H]4CC[C@@]32C)/C1=C(\CCC=C(C)C)C(=O)O | 11.9 (≈ 6.1 µg/mL) | – |
| CCCCC(=O)O[C@@H]1CC[C@@]2(C)[C@@H](CC[C@@]3(C)[C@H]2[C@H](O)C[C@H]2/C(=C(\CCC=C(C)C)C(=O)NNS(C)(=O)=O)[C@@H](OC(C)=O)C[C@@]23C)[C@@H]1C | 62.5 (≈ 43.3 µg/mL) | – |
| CC(=O)O[C@H]1C[C@@]2(C)[C@@H](C[C@@H](O)[C@H]3[C@@]4(C)CC[C@@H](O)[C@@H](C)[C@@H]4CC[C@@]32C)/C1=C(\CCC=C(C)C)C(=O)NS(=O)(=O)c1ccc(C#N)cc1 | 125 (≈ 85.1 µg/mL) | – |
| CC(=O)O[C@H]1C[C@@]2(C)[C@@H](C[C@@H](O)[C@H]3[C@@]4(C)CC[C@@H](O)[C@@H](C)[C@@H]4CC[C@@]32C)/C1=C(\CCC=C(C)C)C(=O)N/N=C/c1cccnc1 | 20 (≈ 12.4 µg/mL) | – |
| CC(=O)O[C@H]1C[C@@]2(C)[C@@H](C[C@@H](O)[C@H]3[C@@]4(C)CC[C@@H](O)[C@@H](C)[C@@H]4CC[C@@]32C)/C1=C(\CCC=C(C)C)C(=O)NS(=O)(=O)c1ccccc1 | > 125 | 96.1 |

| Compound | MIC99 [1] [µM] | IC50 [2] [µM] |
| --- | --- | --- |
| CC(=O)O[C@H]1C[C@@]2(C)[C@@H](C[C@@H](O)[C@H]3[C@@]4(C)CC[C@@H](OC(=O)c5ccc([N+](=O)[O-])cc5)[C@@H](C)[C@@H]4CC[C@@]32C)/C1=C(\CCC=C(C)C)C(=O)O | > 125 | – |
| CCCCCCC(=O)O[C@@H]1CC[C@@]2(C)[C@@H](CC[C@@]3(C)[C@H]2[C@H](O)C[C@H]2/C(=C(\CCC=C(C)C)C(=O)O)[C@@H](OC(C)=O)C[C@@]23C)[C@@H]1C | 5 (≈ 3.14 µg/mL) | 36.2 |
| CC(=O)O[C@H]1C[C@@]2(C)[C@@H](C[C@@H](O)[C@H]3[C@@]4(C)CC[C@@H](O)[C@@H](C)[C@@H]4CC[C@@]32C)/C1=C(\CCC=C(C)C)C(N)=O | > 125 | 113 |
| CO[C@H]1C[C@@]2(C)[C@@H](C[C@@H](O)[C@H]3[C@@]4(C)CC[C@@H](O)[C@@H](C)[C@@H]4CC[C@@]32C)/C1=C(\CCC=C(C)C)C(=O)O | 18.7 (≈ 9.14 µg/mL) | 29 |
| CC(=O)O[C@H]1C[C@@]2(C)[C@@H](C[C@@H](O)[C@H]3[C@@]4(C)CC/C(=N\OCc5ccccc5)[C@@H](C)[C@@H]4CC[C@@]32C)/C1=C(\CCC=C(C)C)C(=O)O | 40 (≈ 24.8 µg/mL) | – |
| CCCCS(=O)(=O)NNC(=O)/C(CCC=C(C)C)=C1\[C@@H](OC(C)=O)C[C@@]2(C)[C@H]1C[C@@H](O)[C@H]1[C@@]3(C)CC[C@@H](O)[C@@H](C)[C@@H]3CC[C@@]12C | > 125 | 49.9 |
| CC(=O)O[C@H]1C[C@@]2(C)[C@@H](C[C@@H](O)[C@H]3[C@@]4(C)CC[C@@H](O)[C@@H](C)[C@@H]4CC[C@@]32C)/C1=C(\CCC=C(C)C)C(=O)NS(=O)(=O)c1ccc(F)c(F)c1 | 20 (≈ 13.8 µg/mL) | 81.4 |
| CC(=O)O[C@H]1C[C@@]2(C)[C@@H](C[C@@H](O)[C@H]3[C@@]4(C)CC[C@@H](OC(=O)c5ccc(Br)cc5)[C@@H](C)[C@@H]4CC[C@@]32C)/C1=C(\CCC=C(C)C)C(=O)O | > 125 | – |
| CC(=O)O[C@H]1C[C@@]2(C)[C@@H](C[C@@H](O)[C@H]3[C@@]4(C)CC[C@@H](O)[C@@H](C)[C@@H]4CC[C@@]32C)/C1=C(\CCC=C(C)C)C(=O)NN | 40 (≈ 21.2 µg/mL) | 112 |
| CC(=O)O[C@H]1C[C@@]2(C)[C@@H](C[C@@H](O)[C@H]3[C@@]4(C)CC[C@@H](O)[C@@H](C)[C@@H]4CC[C@@]32C)/C1=C(\CCC=C(C)C)c1n[nH]c(=O)o1 | 80 (≈ 44.5 µg/mL) | 82 |
| CC[C@H]1CN2CCc3cc(OC)c(OC)cc3[C@@H]2C[C@@H]1C[C@H]1NCCc2cc(OC)c(OC)cc21 [EMETINE] | – | 0.4 |
| CC(=O)O[C@H]1C[C@@]2(C)[C@@H](C[C@@H](O)[C@H]3[C@@]4(C)CCC(=O)[C@@H](C)[C@@H]4CC[C@@]32C)/C1=C(\CCC=C(C)C)C(=O)NNS(C)(=O)=O | 62.5 (≈ 37.9 µg/mL) | – |
| CC(=O)O[C@H]1C[C@@]2(C)[C@@H](C[C@@H](O)[C@H]3[C@@]4(C)CC[C@@H](O)[C@@H](C)[C@@H]4CC[C@@]32C)/C1=C(\CCC=C(C)C)C(=O)N1CCC(O)CC1 | 40 (≈ 24 µg/mL) | – |
| CC(=O)O[C@H]1C[C@@]2(C)[C@@H](C[C@@H](O)[C@H]3[C@@]4(C)CC[C@@H](O)[C@@H](C)[C@@H]4CC[C@@]32C)C1=O | > 125 | – |
| CC(=O)O[C@H]1C[C@@]2(C)[C@@H](C[C@@H](OC(C)=O)[C@H]3[C@@]4(C)CC[C@@H](OC(C)=O)[C@@H](C)[C@@H]4CC[C@@]32C)/C1=C(\CCC=C(C)C)C(=O)O | 52.5 (≈ 31.5 µg/mL) | – |
| CCCCC(=O)O[C@@H]1CC[C@@]2(C)[C@@H](CC[C@@]3(C)[C@H]2[C@H](O)C[C@H]2/C(=C(\CCC=C(C)C)C(=O)NN)[C@@H](OC(C)=O)C[C@@]23C)[C@@H]1C | 62.5 (≈ 38.4 µg/mL) | – |
| CC(=O)O[C@H]1C[C@@]2(C)[C@@H](C[C@@H](O)[C@H]3[C@@]4(C)CC[C@@H](O)[C@@H](C)[C@@H]4CC[C@@]32C)/C1=C(\CCC=C(C)C)C(=O)NCCO | > 125 | – |
| CC(=O)O[C@H]1C[C@@]2(C)[C@@H](C[C@@H](O)[C@H]3[C@@]4(C)CC[C@@H](OC(=O)c5ccncc5)[C@@H](C)[C@@H]4CC[C@@]32C)/C1=C(\CCC=C(C)C)C(=O)O | 31.3 (≈ 19.5 µg/mL) | – |
| COc1ccc(S(=O)(=O)NC(=O)/C(CCC=C(C)C)=C2\[C@@H](OC(C)=O)C[C@@]3(C)[C@H]2C[C@@H](O)[C@H]2[C@@]4(C)CC[C@@H](O)[C@@H](C)[C@@H]4CC[C@@]23C)cc1 | 31.3 (≈ 21.5 µg/mL) | – |
| CC(=O)O[C@H]1C[C@@]2(C)[C@@H](C[C@@H](O)[C@H]3[C@@]4(C)CC[C@@H](O)[C@@H](C)[C@@H]4CC[C@@]32C)/C1=C(\CCC=O)C(=O)O | 40 (≈ 19.6 µg/mL) | – |
| CCC(=O)O[C@@H]1CC[C@@]2(C)[C@@H](CC[C@@]3(C)[C@H]2[C@H](O)C[C@H]2/C(=C(\CCC=C(C)C)C(=O)NN)[C@@H](OC(C)=O)C[C@@]23C)[C@@H]1C | 15.6 (≈ 9.15 µg/mL) | – |
